# Source: PubChem (several laboratories)
# NF-kB neuron act – raises NF-kB expression in human neuronal cells. NF-kB reporter expression; stronger effect = higher value. fold change at 12.5 µM. 190,000 tested, 1.6% active; in the data active = fold change above about 3.3
# STAT3 blocker – reduces IL-6 driven STAT3 reporter signal | U3A cells, IL-6 STAT3-luciferase reporter, luminescence; host cell line lacks STAT1 | inhibition, % at 5.5 µM | 190,000 tested, 0.89% active | AID 862;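 active = inhibition above the mean inhibition across all screened compounds plus 3 SD, cut at about 44% in these data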;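 also: 0% = DMSO only wells and 100% = 100 µM nifuroxazide control wells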
# STAT3 act-1 – increases IL-6 driven STAT3 reporter signal; U3A cells, IL-6 STAT3-luciferase reporter, luminescence; 100% = signal with IL-6 EC80 alone; activation (% of control), % at 5.6 µM; 190,000 tested, 0.91% active;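 active = activation above the screen-wide mean of compound activation plus 3 SD, cut at about 130% in these data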;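 also: 0% = background luminescence of wells with medium and substrate only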
#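 Material: STAT3-luciferase reporter U3A cells; Probe or stimulus: IL-6 (33 ng/mL); Incubation: compound pre-incubation 1 h before IL-6, then 6 h stimulation at 37 °C; Technique: luminescence from STAT3-driven luciferase reporter; Evaluation: % activation versus median of IL-6-stimulated wells; Controls: IL-6-only high control.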
# STAT1 act-1 – activators of IFN-gamma induced STAT1 signaling; 200,000 tested, 2.6% active; NIH 3T3 STAT1-luciferase reporter, luminescence; 100% = IFN-gamma alone, no compound; activation (% of control), % at 5.5 µM;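 active = activation above the screen-wide mean activation plus 3 SD, cut at about 130% in these data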;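 also: raw ratio to IFN-gamma control signal so 100% means no change and 0% no light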
# APP 5'UTR act – activates APP 5'UTR luciferase reporter; SH-SY5Y APP 5'UTR luciferase reporter, luminescence; zero percent = DMSO vehicle wells; activation, % at 2 µM; 190,000 tested, 1% active; AID 1276;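 active = activation above a set limit, based on mean plus 3 SD of controls, cut at about 140% in these data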
# STAT1 inh – reduces IFN-gamma driven STAT1 reporter signal. NIH 3T3 STAT1-luciferase reporter, luminescence. inhibition, % at 5.5 µM. 200,000 tested, 0.35% active. AID 920;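 active = inhibition above a set limit, the mean inhibition across all tested compounds plus 3 SD, cut at about 34% in these data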;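 also: 0% = IFN-gamma with DMSO and 100% = IFN-gamma with 300 µM nifuroxazide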
# STAT3 act-2 – STAT3 activation, confirmation assay. shares compounds with STAT3 act-1. U3A STAT3-luciferase reporter, IL-6 potentiation, luminescence; U3A cells lack STAT1; 100 means same as IL-6 alone. potentiation (% of control), % at 5.7 µM. 1,200 tested, 64% active. AID 1267;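 active = percent activation of the STAT3 luciferase reporter above a set limit taken from the earlier primary screen, cut at about 130% in these data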;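 also: 0% = background signal of medium plus substrate and 100% = median of IL-6 with DMSO wells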
# NFkB act 2 – counter-screen for STAT3 activators: NF-kappaB activation; 1,200 tested, 11% active; shares compounds with STAT3 act-1; activation (% of control), % at 5.7 µM; human cells, NF-kappaB reporter activation; AID 1309; in the data active = activation above about 120%;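 also: reporter induced by TNF-alpha stimulation; 100% = median of stimulated DMSO wells and 0% = no signal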
# STAT1 act-2 – activates STAT1, counter-screen to STAT3 activators. 1,200 tested, 13% active. shares compounds with STAT3 act-1. NIH 3T3 STAT1-luciferase reporter, IFN-gamma, luminescence. activation (% of control), % at 5.7 µM. AID 1318;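 active = activation above the solvent-only control well mean plus 3 SD, set per screening run, cut at about 120% in these data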;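 also: 100% = IFN-gamma with DMSO median signal so 100% means no change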
# * = called active by the depositor; · = no result shown. Hits are enriched below; roughly 4.9% of the tested compounds scored in any of these assays.
SMILES,NF-kB neuron act,STAT3 blocker,STAT3 act-1,STAT1 act-1,APP 5'UTR act,STAT1 inh,STAT3 act-2,NFkB act 2,STAT1 act-2
COc1ccc(/C(N)=N/OC(=O)c2cccc([N+](=O)[O-])c2)cc1OC,1.3,15,88,100,·,-1,·,·,·
Cc1ccc(NC(=O)COc2ccccc2C(=O)NCCN(C)C)cc1,1,5,103,103,0,-3,·,·,·
COc1cccc(-c2nc(N3CC(C)CC(C)C3)c3ccccc3n2)c1O (stereo not drawn),0.58,-37,138*,96,-12,4,131,106,98
COc1ccc(-c2ccc(-c3nnc(-c4cc(OC)ccc4OC)o3)cc2)cc1,1.2,-42,138*,101,0,-1,84,105,103
COC(=O)c1cccc(NC(=O)c2cccnc2C(=O)O)c1C,0.94,5,98,101,-4,-3,·,·,·
C/C(O)=C(\N=Nc1cc(C)ccc1O)C(N)=O,1.3,-46,143*,93,-3,5,175*,129*,136*
COc1cccc(C(=O)/C=C/Nc2ccc(S(=O)(=O)Nc3cccc(C(C)=O)c3)cc2)c1,0.57,22,84,86,-2,15,·,·,·
NC(N)=Nc1nc2cc([N+](=O)[O-])ccc2o1,1.3,10,96,107,10,-10,·,·,·
O=C(COC(=O)c1cccc(NS(=O)(=O)c2ccc(F)c(F)c2)c1)NC(=O)NC1CCCC1,0.96,-7,102,93,6,8,·,·,·
O=S(=O)(Nc1nc2ccccc2nc1N1CCc2ccccc2C1)c1ccc(Cl)cc1,0.83,-43,136*,121,21,-23,130,110,118
Cn1cnc([N+](=O)[O-])c1Oc1ccc2ccccc2c1,1.2,-50,139*,100,-4,0,133*,114,120
Cc1c(N2C(=O)C(=O)/C(=C(/O)c3ccc(Cl)cc3)C2c2ccccc2)c(=O)n(-c2ccccc2)n1C (stereo not drawn),1.1,2,101,106,1,-6,·,·,·
COCc1nnc(NC(=O)c2cc(OC)c(OC)cc2[N+](=O)[O-])s1,1.5,-3,101,99,0,2,·,·,·
CCOc1ccc(NC(=O)C(Cc2ccccc2)N2C(=O)c3cccc4cccc(c34)C2=O)cc1 (stereo not drawn),1.1,-36,138*,98,-2,0,119,96,97
COc1cc2c(cc1NC(=O)c1ccncc1)oc1ccccc12,1.4,-60,155*,117,57,-18,137*,105,120
Cc1ccccc1Cn1nnc(-c2ccc3c(c2)OCO3)n1,2,4,99,116,15,-20,·,·,·
Cc1ccccc1NCC(=O)N/N=C/c1c[nH]c2ccccc12,0.87,-2,105,107,-7,-10,·,·,·
Cc1ccc(C(=O)Nc2cccc(-c3cnc4ccccc4n3)c2)cc1,1.8,4,101,100,-9,0,·,·,·
CNc1nc(-c2ccc3c(c2)CCN3C(=O)CC(C)(C)C)c(C)s1,2.3,-12,112,126,4,-30,·,·,·
Cc1ccc(C(=O)/C=C/c2ccccc2[N+](=O)[O-])cc1,0.92,-36,138*,120,35,-24,162*,121*,125*
COc1ccc(C(=O)O/N=C(\N)c2ccncc2)cc1OC,1.2,-15,110,109,7,-10,·,·,·
COC(=O)c1ccc(N/C=C/C(=O)c2ccc(OC)c(OC)c2)cc1,1.1,9,99,111,13,-12,·,·,·
Cc1ccc(N/N=C2\CS(=O)(=O)N(C)c3ccsc32)cc1,1.5,-49,141*,110,60,-11,144*,121*,119
Cc1ccccc1C1c2[nH]c3ccccc3c2CCN1C(=O)c1ccc(=O)n(C)n1 (stereo not drawn),0.84,-66,163*,90,6,10,169*,103,98
COc1cc(C2SCC(=O)N2c2nnc(C34CC5CC(CC(C5)C3)C4)s2)cc(OC)c1OC (stereo not drawn),1.2,-58,165*,99,-9,1,142*,108,111
SMILES,NF-kB neuron act,STAT3 blocker,STAT3 act-1,STAT1 act-1,APP 5'UTR act,STAT1 inh,STAT3 act-2,NFkB act 2,STAT1 act-2
Cc1nc2c(oc3ccccc32)c(=O)o1,1.3,-88,174*,102,23,-2,159*,116,107
CC1CCOC2(O1)C(=O)N(CN1CCN(c3ccccc3F)CC1)c1ccccc12 (stereo not drawn),0.96,-54,148*,95,5,5,119,99,82
CCOC(=O)c1c(NC(=O)c2cc(-c3ccc(O)cc3)on2)sc(C(C)=O)c1C,1.7,-3,102,106,-27,-7,·,·,·
COc1cc(NS(=O)(=O)c2ccc(N/C=C(\C=O)c3nc4ccccc4o3)cc2)nc(OC)n1,1,-54,147*,93,4,7,136*,104,95
COc1ccc(Br)cc1C(=O)Nc1cc(C)cc(C)c1,1.2,5,99,106,-8,-7,·,·,·
CN(O)/C=C1\C(=O)Nc2ccccc21,1.2,-50,142*,102,-18,-3,115,98,103
COc1ccc(CNC(=O)CS(=O)CC(=O)O)cc1OC (stereo not drawn),1.1,6,101,103,-23,-4,·,·,·
O=C(c1ccccc1)N1CCCC(c2nc3c(nnn3Cc3ccccc3)c(=O)[nH]2)C1 (stereo not drawn),1.2,-52,148*,103,-5,-3,97,106,106
O=C(c1ccc(Cl)cc1)c1cnc(-c2ccc(Cl)cc2)s1,1.1,12,92,90,12,11,·,·,·
Cc1ccc(C)n1-c1nccc(-c2cccs2)n1,1.3,-35,140*,104,-6,-5,115,106,103
COc1ccc(NC(=O)Nc2cccc(OC)c2)cc1,·,3,104,117,66,-18,·,·,·
N/C(=N\NC(=O)c1ccc(F)cc1)c1cc2ccccc2oc1=O,1.1,-42,146*,99,9,0,142*,109,104
COc1ccc(Cl)cc1NC(=O)c1cnc2sccn2c1=O,1.5,1,99,104,20,-3,·,·,·
